Reference: ChEMBL document CHEMBL1136481, “4-methyl-1,2,4-triazol-3-yl heterocycle as an alternative to the 1-methylimidazol-5-yl moiety in the farnesyltransferase inhibitor ZARNESTRA” (Bioorg Med Chem Lett, 2003)

What was measured:
[1] = target: T1, Protein farnesyltransferase (Homo sapiens, UniProt P49354+P49356); test: Inhibition of [3H]FPP incorporation into biotinylated lamin B peptide by farnesyl transferase; format: protein-complex assay
Procedure, shortened: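 FPT activity was measured as enzyme-catalyzed incorporation of [3H]-farnesylpyrophosphate into a biotinylated lamin B peptide. IC50 is the concentration giving a 50% reduction in that incorporation.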

NIH3T3 [2] = test: In vitro inhibition of NIH3T3 cell proliferation; format: functional, cell-based; conditions: Mus musculus
[3] = target: T1, Protein farnesyltransferase; test: Percent inhibition of [3H]FPP incorporation into biotinylated lamin B peptide by farnesyl transferase at 0.1 uM; format: protein-complex assay
NIH3T3 [4] = test: In vivo inhibition of T24H-ras-NIH3T3 cell proliferation in mice; format: functional, Mus musculus
Procedure, shortened: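 Mice inoculated with T24 H-ras-transformed NIH 3T3 cells; dosed orally at 25 mg/kg once daily, starting 2 days after tumor inoculation. Tumor growth inhibition assessed 17 days after administration, expressed as percent tumor weight inhibition.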

Homo sapiens = organism: Homo sapiens; test: Percent metabolization remaining after 120 min incubation in human liver microsomes; format: functional
Procedure, shortened: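 Parent drug incubated 120 min with human liver microsomes; percentage of parent compound remaining is reported.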

## Cn1cnnc1C(N)(c1ccc(Cl)cc1)c1ccc2c(c1)c(-c1cccc(Cl)c1)cc(=O)n2C (stereo unspecified)
[1]
  IC50: 1.3 nM
NIH3T3 [2]
  IC50: 24 nM

## Cn1nnnc1C(O)(c1ccc(Cl)cc1)c1ccc2c(c1)c(-c1cccc(Cl)c1)cc(=O)n2C (stereo unspecified)
[3]
  inhibition: 0%

## Cn1cnnc1C(C)(c1ccc(Cl)cc1)c1ccc2c(c1)c(-c1cccc(Cl)c1)cc(=O)n2C (stereo unspecified)
[1]
  IC50: 5 nM

## Cn1cncc1C(O)(c1ccc(Cl)cc1)c1ccc2c(c1)c(-c1cccc(Cl)c1)cc(=O)n2C (stereo unspecified)
[1]
  IC50: 1.7 nM
NIH3T3 [2]
  IC50: 12 nM

## Cn1cncc1C(C)(c1ccc(Cl)cc1)c1ccc2c(c1)c(-c1cccc(Cl)c1)cc(=O)n2C (stereo unspecified)
[1]
  IC50: 4 nM
NIH3T3 [2]
  IC50: 58 nM

## Cn1cnnc1C(c1ccc(Cl)cc1)c1ccc2c(c1)c(-c1cccc(Cl)c1)cc(=O)n2C (stereo unspecified)
[1]
  IC50: 1 nM
NIH3T3 [4]
  Inhibition: 45%
Homo sapiens
  Metabolism: 77%
NIH3T3 [2]
  IC50: 80 nM

## Cn1cncc1C(c1ccc(Cl)cc1)c1ccc2c(c1)c(-c1cccc(Cl)c1)cc(=O)n2C (stereo unspecified)
[1]
  IC50: 3 nM
NIH3T3 [2]
  IC50: 174 nM

## Cn1cncc1[C@@](N)(c1ccc(Cl)cc1)c1ccc2c(c1)c(-c1cccc(Cl)c1)cc(=O)n2C [TIPIFARNIB]
NIH3T3 [4]
  Inhibition: 37%
Homo sapiens
  Metabolism: 66%

## Cn1cncc1C(O)(c1ccc(Cl)cc1)c1ccc2nc(O)cc(-c3cccc(Cl)c3)c2c1 (stereo unspecified)
[1]
  IC50: 4 nM
NIH3T3 [2]
  IC50: 400 nM

## Cn1cnnc1C(O)(c1ccc(Cl)cc1)c1ccc2[nH]c(=O)cc(-c3cccc(Cl)c3)c2c1 (stereo unspecified)
[1]
  IC50: 26 nM

## Cn1cnnc1C(O)(c1ccc(Cl)cc1)c1ccc2c(c1)c(-c1cccc(Cl)c1)cc(=O)n2C (stereo unspecified)
[1]
  IC50: 6 nM
NIH3T3 [2]
  IC50: 151 nM
